Screening data from PubChem BioAssay.
Sampled rows, rich in hits. Any-hit rate of the full collection: about 2.1%.
TLR9-MyD88 inh: TLR9-MyD88 interaction inhibition | CHO BLA complementation TLR9-MyD88, CCF4 FRET ratio | inhibition, % at 4.98 µM | 340,000 compounds, 0.21% hits | Q9NR96+Q99836;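 active = inhibition above the mean over all tested compounds plus 3 SD, cut at about 21% in these data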
MIN6 prolif-1: inducers of beta-cell replication in MIN6 cells. MIN6 cells proliferation, ATPlite luminescence, 48 h; cells starved in 0.2% serum; 100% = growth in 10% serum. proliferation, % at 10 µM. 330,000 compounds, 0.29% hits;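 active = compounds whose signal lies at least 3.5 SD above the mean of all wells on their plate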
NOD2-RIPK2 inh: inhibitors of human NOD2-RIPK2 interaction. inhibition, % at 4.98 µM. O43353. 360,000 compounds, 0.38% hits. CHO BLA complementation NOD2-RIPK2, CCF4 ratio; in the data active = inhibition above about 21%
Target sequence (O43353 whole entry, looked up): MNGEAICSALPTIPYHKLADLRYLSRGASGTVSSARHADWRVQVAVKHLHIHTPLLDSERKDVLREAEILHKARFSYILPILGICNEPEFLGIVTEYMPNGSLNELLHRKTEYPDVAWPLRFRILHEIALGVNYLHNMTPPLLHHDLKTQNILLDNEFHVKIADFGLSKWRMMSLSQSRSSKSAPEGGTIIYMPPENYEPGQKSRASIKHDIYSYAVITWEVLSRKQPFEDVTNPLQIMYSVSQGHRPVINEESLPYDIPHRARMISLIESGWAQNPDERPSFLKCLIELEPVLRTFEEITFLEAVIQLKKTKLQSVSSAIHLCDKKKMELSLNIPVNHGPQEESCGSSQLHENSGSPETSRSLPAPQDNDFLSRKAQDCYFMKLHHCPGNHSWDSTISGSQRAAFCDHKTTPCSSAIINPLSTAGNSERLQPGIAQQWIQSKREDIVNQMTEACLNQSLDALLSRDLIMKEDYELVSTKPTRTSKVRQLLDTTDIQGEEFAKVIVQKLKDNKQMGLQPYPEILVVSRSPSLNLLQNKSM
MC4R barr agon: agonists of human melanocortin 4 receptor (MC4R) beta-arrestin; activation, % at 8.9 µM; U2OS MC4R beta-arrestin complementation, luminescence; percent of melanotan II response, DMSO zero; 360,000 compounds, 0.98% hits;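 active = activation above a per-plate cutoff, the mean activation of sample wells on that plate plus 3 SD, cut at about 8% in these data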
TLR4-MyD88 BLA: TLR4-MyD88 interaction inhibition in cells; AID 861; inhibition, % at 8.4 µM; O00206+Q99836; HeLa CL3-4 TLR4/MyD88 BLA complementation, FRET ratio; 200,000 compounds, 0.18% hits; in the data active = inhibition above about 25%
MC4R antagonist: human MC4R antagonism in cAMP assay | P32245 | 360,000 compounds, 0.48% hits | MC4R-expressing cells, MTII-stimulated cAMP, LANCE TR-FRET | inhibition, % at 6.5 µM;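 active = inhibition above its plate's cutoff, the mean of tested wells on that plate plus 3 SD, cut at about 29% in these data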
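material = U2OS cells stably expressing human melanocortin 4 receptor (MC4R) | also added = Melanotan II challenge | dosing = single nominal compound dose of 6.5 µM | detection = TR-FRET with Eu-cAMP and labeled anti-cAMP, 671 nm | replication = singlicate | timing = compound 30 min, challenge 1 h, detection 1 h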
MIN6 prolif-2: confirmation of inducers of beta-cell replication in MIN6 cells | MIN6 beta-cell proliferation, ATPlite luminescence, 48 h; cells kept in 0.2% serum; scaled between 0.2% and 10% serum | shares compounds with MIN6 prolif-1 | 920 tested, under 10 active | proliferation increase, % at 50 µM;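 active = proliferation increase above 40% at any of the four tested concentrations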
Large screens that a line does not name were inactive (follow-up assays come after a bar, where shown).

Cc1ccc(S(=O)(=O)CCC(=O)Nc2cc(C)on2)cc1	none (no result: MIN6 prolif-1, TLR4-MyD88 BLA)
CN(C)/C=N/c1c(C#N)cnn1-c1ncnc2sc(-c3ccccc3)cc12	MIN6 prolif-1 12.2 | MIN6 prolif-2 inactive
CCOC(=O)/C(C(=O)Nc1ccccc1Br)=C1/NC(C)(C)Cc2ccccc21	MIN6 prolif-1 0.0 | MIN6 prolif-2 inactive
CCN1CCN(c2sc(S(C)(=O)=O)nc2S(=O)(=O)c2ccc(C)cc2)CC1	MIN6 prolif-1 16.2 (no result: TLR4-MyD88 BLA) | MIN6 prolif-2 inactive
O=C(CN1CCCC1)Nc1c(C(=O)C2CC2)oc2ccccc12	MIN6 prolif-1 7.1 (no result: TLR4-MyD88 BLA) | MIN6 prolif-2 inactive
O=C(NCc1ccccc1)C1CCCN(c2ncnc3c2nc2n3CCCCC2)C1 (centres undefined)	none (no result: TLR4-MyD88 BLA)
CC1(C(=O)Nc2cccc(Oc3ccccc3)c2)CCN1C1Cc2ccccc2C1 (centres undefined)	none (no result: TLR9-MyD88 inh, MIN6 prolif-1, TLR4-MyD88 BLA)
COc1cccc(-c2cnc3c(NC(C)=O)cc(-c4cccc(NS(C)(=O)=O)c4)cn23)c1	none (no result: TLR9-MyD88 inh, MIN6 prolif-1, TLR4-MyD88 BLA)
O=C(Nc1c(Cl)cc(Cl)cc1C(=O)NCCN1CCOCC1)c1ccc(Cl)cc1Cl	MIN6 prolif-1 8.7 | MIN6 prolif-2 inactive
Cn1c(=O)c2c(nc(OCc3ccccc3)n2C)n(C)c1=O	MIN6 prolif-1 15.7 | MIN6 prolif-2 inactive
COC(=O)N[C@H](CC(C)=O)c1ccccc1	MIN6 prolif-1 12.5 (no result: TLR9-MyD88 inh, NOD2-RIPK2 inh, MC4R barr agon, MC4R antagonist) | MIN6 prolif-2 inactive
CC(C)CNC(=O)CN(C1CCCCC1)S(=O)(=O)c1ccccc1	MIN6 prolif-1 9.1 | MIN6 prolif-2 inactive
CC(C)NC(=O)Cn1cc(C(=O)C(=O)N2CCOCC2)c2ccccc21	none (no result: TLR4-MyD88 BLA)
CC1(C)CC(=S)Nc2ccccc2S1	MIN6 prolif-1 10.9 | MIN6 prolif-2 inactive
Cc1ccc2nc(NC(=O)C(NS(=O)(=O)c3cccc4nsnc34)C(C)C)sc2c1 (centres undefined)	none
COc1ccc(S(=O)(=O)N2CCCCC2c2cc(C(=O)NCc3cccnc3)no2)cc1 (centres undefined)	none (no result: TLR9-MyD88 inh, MIN6 prolif-1, TLR4-MyD88 BLA)
CCc1nnc(NC(=O)OCc2ccccc2)s1	MIN6 prolif-1 6.0 | MIN6 prolif-2 inactive
COc1c2c(c(OC)c3c1c(=O)c1ccccc1n3C)OCO2	none (no result: MIN6 prolif-1, TLR4-MyD88 BLA)
CCOC(=O)c1[nH]c(C)c(C(=O)OCC)c1C	none
CCOC(=O)c1c(NC(=O)C2c3ccccc3Oc3ccccc32)sc(C(=O)N(CC)CC)c1C	none
CC1(Oc2ccccc2)CCN(Cc2ccc(-c3ccccn3)cc2)C1 (centres undefined)	none (no result: TLR9-MyD88 inh, MIN6 prolif-1, TLR4-MyD88 BLA)
O=C1CCCN1c1ccc(Br)cc1	MIN6 prolif-1 7.2 | MIN6 prolif-2 inactive
COc1ccc(-c2cnc(C(N)=O)c(=O)[nH]2)cc1	none (no result: MIN6 prolif-1, TLR4-MyD88 BLA)
O=C(COc1ccccc1)NC1C(=O)N2C(C(=O)O)=C(Cl)CSC12 (centres undefined)	MIN6 prolif-1 10.4 (no result: TLR4-MyD88 BLA) | MIN6 prolif-2 inactive
CCc1c(C(=O)OCc2ccccc2)[nH]c(C)c1C	none (no result: TLR4-MyD88 BLA)
COc1ccc(OC)c(NC(=O)c2ccccc2NS(=O)(=O)c2cccc3cccnc23)c1	MIN6 prolif-1 5.4 | MIN6 prolif-2 inactive
CCc1c(C2(O)CCCCC2)[nH]c2ccc(C(=O)OC)cc12	none (no result: TLR4-MyD88 BLA)
C/C(=N/Nc1ccccc1[N+](=O)[O-])c1ccc([N+](=O)[O-])cc1	none (no result: TLR4-MyD88 BLA)
COc1cc(SC)ccc1C(=O)Nc1ccncc1	none
Cc1nc(N2CCOCC2)nc(N2CCCCC2C)c1[N+](=O)[O-] (centres undefined)	MIN6 prolif-1 8.1 (no result: TLR4-MyD88 BLA) | MIN6 prolif-2 inactive
O=S(=O)(Nc1ccncc1Cl)c1ccc2ccccc2c1	none
Cc1ccc(C(=O)NCCN2CCOCC2)c(Cl)c1	MIN6 prolif-1 6.0 (no result: TLR4-MyD88 BLA) | MIN6 prolif-2 inactive
Cc1ccc(CNC(=O)C2CCCN(c3ncnc4c3nc3n4CCCCC3)C2)cc1 (centres undefined)	MIN6 prolif-1 14.1 (no result: TLR4-MyD88 BLA) | MIN6 prolif-2 inactive
COc1ccccc1CCN1CCCC(CN(C)Cc2ccc(OCCO)cc2)C1 (centres undefined)	MIN6 prolif-1 5.8 (no result: TLR4-MyD88 BLA) | MIN6 prolif-2 inactive
CC1CCCCN1c1ncnc(N)c1[N+](=O)[O-] (centres undefined)	MIN6 prolif-1 8.8 | MIN6 prolif-2 inactive
